The target of test [1] is T1, murine TAP (Mus musculus, UniProt P21958+P36371).
T1 sequence (P21958 1-724): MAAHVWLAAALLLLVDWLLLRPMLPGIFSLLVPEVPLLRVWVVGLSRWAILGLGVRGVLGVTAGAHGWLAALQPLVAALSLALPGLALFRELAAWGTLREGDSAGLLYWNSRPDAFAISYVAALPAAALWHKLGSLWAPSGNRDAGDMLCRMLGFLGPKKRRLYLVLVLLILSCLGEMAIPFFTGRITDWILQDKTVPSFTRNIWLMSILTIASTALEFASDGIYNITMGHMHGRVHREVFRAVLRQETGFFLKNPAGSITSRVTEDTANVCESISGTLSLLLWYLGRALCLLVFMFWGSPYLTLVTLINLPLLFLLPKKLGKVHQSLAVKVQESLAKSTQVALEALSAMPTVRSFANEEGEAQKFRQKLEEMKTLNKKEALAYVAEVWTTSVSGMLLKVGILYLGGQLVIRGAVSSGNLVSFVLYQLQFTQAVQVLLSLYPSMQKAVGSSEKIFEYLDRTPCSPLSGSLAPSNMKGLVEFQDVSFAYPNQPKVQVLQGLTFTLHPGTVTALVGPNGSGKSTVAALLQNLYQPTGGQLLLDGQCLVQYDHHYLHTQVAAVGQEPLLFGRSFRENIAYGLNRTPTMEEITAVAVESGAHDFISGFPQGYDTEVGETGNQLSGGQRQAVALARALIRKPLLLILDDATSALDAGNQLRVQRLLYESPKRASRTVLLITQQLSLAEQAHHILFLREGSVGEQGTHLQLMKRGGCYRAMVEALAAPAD
T1 sequence (P36371 1-702): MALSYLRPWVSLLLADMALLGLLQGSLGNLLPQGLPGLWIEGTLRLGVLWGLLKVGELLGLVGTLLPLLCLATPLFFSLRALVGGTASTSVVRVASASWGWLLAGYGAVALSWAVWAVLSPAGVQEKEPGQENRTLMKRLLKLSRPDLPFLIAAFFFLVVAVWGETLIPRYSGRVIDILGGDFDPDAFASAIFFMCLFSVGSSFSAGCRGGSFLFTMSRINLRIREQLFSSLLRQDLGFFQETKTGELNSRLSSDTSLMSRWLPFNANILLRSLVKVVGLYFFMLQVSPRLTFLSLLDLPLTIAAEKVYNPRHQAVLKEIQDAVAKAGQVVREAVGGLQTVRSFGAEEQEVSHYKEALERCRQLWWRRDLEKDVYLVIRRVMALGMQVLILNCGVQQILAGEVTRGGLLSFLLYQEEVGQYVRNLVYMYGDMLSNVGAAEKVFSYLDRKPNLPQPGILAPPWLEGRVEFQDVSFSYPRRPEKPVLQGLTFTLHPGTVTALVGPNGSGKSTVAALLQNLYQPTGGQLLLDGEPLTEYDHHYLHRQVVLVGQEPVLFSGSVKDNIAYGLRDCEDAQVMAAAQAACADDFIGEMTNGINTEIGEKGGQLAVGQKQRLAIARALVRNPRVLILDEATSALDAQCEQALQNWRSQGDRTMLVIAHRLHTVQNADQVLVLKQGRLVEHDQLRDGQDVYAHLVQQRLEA
Conditions: cited from earlier work.

Test [2] has as its target T2, human TAP1+2 (Homo sapiens, UniProt Q03518+Q03519).
T2 sequence (Q03518 1-748): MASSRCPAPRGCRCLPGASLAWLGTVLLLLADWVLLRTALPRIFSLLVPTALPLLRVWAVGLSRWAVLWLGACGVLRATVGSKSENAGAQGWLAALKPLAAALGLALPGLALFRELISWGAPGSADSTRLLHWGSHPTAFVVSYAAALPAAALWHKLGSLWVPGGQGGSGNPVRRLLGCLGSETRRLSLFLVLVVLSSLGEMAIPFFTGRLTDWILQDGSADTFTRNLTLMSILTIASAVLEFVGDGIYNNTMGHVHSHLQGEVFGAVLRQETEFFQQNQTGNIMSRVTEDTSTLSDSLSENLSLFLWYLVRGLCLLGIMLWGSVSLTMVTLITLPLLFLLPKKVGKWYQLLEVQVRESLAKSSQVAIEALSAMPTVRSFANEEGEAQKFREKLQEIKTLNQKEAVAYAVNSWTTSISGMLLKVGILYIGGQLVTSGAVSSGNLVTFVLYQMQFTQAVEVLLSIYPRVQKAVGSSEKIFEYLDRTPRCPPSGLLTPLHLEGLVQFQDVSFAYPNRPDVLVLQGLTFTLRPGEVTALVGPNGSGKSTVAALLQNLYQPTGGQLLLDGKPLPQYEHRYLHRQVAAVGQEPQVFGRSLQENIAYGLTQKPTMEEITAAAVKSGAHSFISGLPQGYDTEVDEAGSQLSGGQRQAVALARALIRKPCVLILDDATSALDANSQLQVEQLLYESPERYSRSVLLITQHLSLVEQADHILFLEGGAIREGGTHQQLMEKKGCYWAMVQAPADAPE
T2 sequence (Q03519 1-686): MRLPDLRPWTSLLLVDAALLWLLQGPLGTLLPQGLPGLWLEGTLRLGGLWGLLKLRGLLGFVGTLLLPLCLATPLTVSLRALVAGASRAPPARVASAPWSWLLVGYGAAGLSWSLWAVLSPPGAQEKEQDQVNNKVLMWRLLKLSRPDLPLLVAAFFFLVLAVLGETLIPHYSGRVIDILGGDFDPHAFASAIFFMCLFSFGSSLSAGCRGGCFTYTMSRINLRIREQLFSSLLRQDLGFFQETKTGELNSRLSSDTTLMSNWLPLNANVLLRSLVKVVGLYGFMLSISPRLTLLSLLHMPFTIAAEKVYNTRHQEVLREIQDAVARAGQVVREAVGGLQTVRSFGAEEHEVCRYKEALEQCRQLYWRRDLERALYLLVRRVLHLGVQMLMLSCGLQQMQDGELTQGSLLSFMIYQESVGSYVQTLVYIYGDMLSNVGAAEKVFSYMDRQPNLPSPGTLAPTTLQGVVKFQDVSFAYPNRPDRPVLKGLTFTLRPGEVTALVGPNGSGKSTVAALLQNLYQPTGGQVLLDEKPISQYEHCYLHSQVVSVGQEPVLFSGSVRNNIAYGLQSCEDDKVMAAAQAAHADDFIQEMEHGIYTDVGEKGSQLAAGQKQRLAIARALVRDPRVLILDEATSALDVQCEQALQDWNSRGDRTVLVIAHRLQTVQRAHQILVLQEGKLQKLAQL
Type of test: binding.

Test [3] addresses T3, human TAP (Homo sapiens, UniProt Q03518+Q03519).
T3 sequence (Q03518 1-748): T2 sequence (Q03518 1-748)
T3 sequence (Q03519 1-686): T2 sequence (Q03519 1-686)
In words: TAP-dependent peptide translocation assay in SLO-permeabilized human cells. It counts as cell-based. The method in brief: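 Hmy2.C1R cells washed in KCl/Hepes transport buffer (pH 7.3) at 4°C, then permeabilized with streptolysin O (2 U/ml, 10 min, 37°C). 10^6 cells/sample incubated 10 min at 37°C with chloramine T-iodinated peptide library, ATP-generating system and test compound (3.3 μM, or a concentration series). Stopped with ice-cold EDTA/azide buffer, NP-40 lysed, Con A–Sepharose capture, γ counting. Percent of no-inhibitor transport, duplicates.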

rICP47: recombinant ICP47 from HSV-1: the “ability to block or inhibit mouse TAP” value in test [1] was “unable to block”.
In the case of “1–35 Tpa: 1–35-mer polypeptide with photoactivable phenylalanine analogue Tpa coupled to its NH2 terminus”, in test [2], the “TAP subunits labeled by cross-linking” value is “Both TAP1 and TAP2 subunits were photolabeled”. Moreover, the “block of TAP function compared with the unmodified 1–35 polypeptide” value in test [3] (data not shown) was “less efficiently”.
As to “1–35: peptide corresponding to residues 1–35 of ICP47”, the “concentration at which full inhibition had just been reached” value in test [3] (human cell line Hmy2.C1R, chosen for the alanine scan, Fig. 3 D) is 3.3 µM.
For the substance “^125I-labeled Tyr21 1–35 polypeptide: 1–35 polypeptide labeled with 125I at Tyr 21”, the “TAP subunits labeled by cross-linking” value in test [2] was “only TAP1 crosslinks”.
“N-acetylated ICP47-1–53: ICP47-1–53 N-acetylated on the resin”: the “effect of N-acetylation on the ability to inhibit TAP” value in test [3] (human cell line Hmy2.C1R, compared with 1–53 polypeptide, Fig. 3 E) is “no effect”.
“ICP47: herpes simplex virus immediate early protein, 87–amino acid cytosolic polypeptide, inhibitor of TAP”: in test [1], the “ability to block or inhibit mouse TAP” value is listed as “inability”.

Values taken from publication PMC2196299 (The Journal of Experimental Medicine, 1997).
